Assay results published in publication PMC3730172 (Scientific Reports, 2013).
Substitutions are numbered along the chain they refer to. Where “and” joins values, the source holds several entries; their conditions need not be identical. Equal values may be shown once.

Assays:
PPM1A D282A = target: T1, PPM1A D282A (Homo sapiens, UniProt P35813, D282A); test: Dephosphorylation of pp-ERK2 protein by PPM1A D282A in vitro; assay type: biochemical; details: 1.5 μM Cd^2+
T1 sequence (P35813 1-382 D282A): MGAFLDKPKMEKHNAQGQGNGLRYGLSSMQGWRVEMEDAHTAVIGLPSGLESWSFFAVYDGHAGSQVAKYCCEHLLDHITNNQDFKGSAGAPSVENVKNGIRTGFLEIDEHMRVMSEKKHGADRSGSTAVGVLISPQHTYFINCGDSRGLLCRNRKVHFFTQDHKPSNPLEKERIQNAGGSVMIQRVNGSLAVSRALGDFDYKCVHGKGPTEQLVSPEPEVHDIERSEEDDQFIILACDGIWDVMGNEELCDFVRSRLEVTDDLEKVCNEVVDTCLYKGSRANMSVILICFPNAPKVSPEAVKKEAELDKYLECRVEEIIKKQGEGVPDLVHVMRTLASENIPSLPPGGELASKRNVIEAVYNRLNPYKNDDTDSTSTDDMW
How it was run: (§1)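 Recombinant doubly phosphorylated ERK2 as substrate in 0.05 M Tris/0.05 M Bis-Tris/0.1 M acetate, pH 8.0, 37°C, 1 mM Mn2+, with or without 1.5 µM Cd2+; reactions started by adding phosphatase, stopped by boiling in SDS buffer (100°C, 10 min); phospho-ERK (pT/pY) by Western blot; triplicate, mean ± standard error.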

[1] = tested on: PC12 cells overexpressing PPM1A D239K; test: Apoptosis assay in PC12 cells overexpressing PPM1A D239K; assay type: cell-based; details: overexpression of Cd^2+ insensitive mutant D239K; 1.5 and 2.5 μM, 24 h
PC12 cells = test: Apoptosis assay in PC12 cells; assay type: cell-based; details: 1.5 or 2.5 μM Cd^2+, 24 h
PP2A = PP2A (Homo sapiens, UniProt P67775); test: Cadmium inhibition assay of PP2A; assay type: biochemical; details: pNPP, pH 8.0, 25°C
Chain of PP2A (P67775 whole entry): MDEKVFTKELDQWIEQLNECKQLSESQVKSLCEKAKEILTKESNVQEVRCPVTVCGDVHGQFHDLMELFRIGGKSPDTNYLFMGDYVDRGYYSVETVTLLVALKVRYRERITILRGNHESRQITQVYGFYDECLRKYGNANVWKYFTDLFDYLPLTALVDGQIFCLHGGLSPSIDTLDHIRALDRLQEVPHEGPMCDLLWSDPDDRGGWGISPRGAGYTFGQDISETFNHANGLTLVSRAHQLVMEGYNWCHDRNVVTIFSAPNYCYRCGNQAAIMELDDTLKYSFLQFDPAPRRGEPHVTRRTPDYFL
Chain of PP2A (P30153 2-589 partner limits assumed): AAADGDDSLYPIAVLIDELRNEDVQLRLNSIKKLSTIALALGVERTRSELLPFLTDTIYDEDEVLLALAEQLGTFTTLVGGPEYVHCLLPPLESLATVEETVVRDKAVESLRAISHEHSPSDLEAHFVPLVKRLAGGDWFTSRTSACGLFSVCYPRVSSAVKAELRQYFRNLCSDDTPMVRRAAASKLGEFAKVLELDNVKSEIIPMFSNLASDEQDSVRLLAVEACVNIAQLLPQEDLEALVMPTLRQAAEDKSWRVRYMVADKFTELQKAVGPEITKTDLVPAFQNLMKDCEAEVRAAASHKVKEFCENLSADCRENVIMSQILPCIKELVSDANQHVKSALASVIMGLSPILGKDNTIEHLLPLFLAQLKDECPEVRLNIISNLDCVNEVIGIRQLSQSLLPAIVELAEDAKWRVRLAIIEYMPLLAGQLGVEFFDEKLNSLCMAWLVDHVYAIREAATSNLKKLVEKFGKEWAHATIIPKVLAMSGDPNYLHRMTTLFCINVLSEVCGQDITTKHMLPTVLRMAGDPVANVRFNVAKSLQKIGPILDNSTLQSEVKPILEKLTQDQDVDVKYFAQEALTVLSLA
How it was run: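 Commercial PP2A assayed on pNPP in 0.05 M Tris/0.05 M Bis-Tris/0.1 M acetate at pH 8.0 and 25°C; EDTA (0.5 M, pH 10.0) stop; p-nitrophenol at 405 nm.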

PPM1G [2] = target: T2, PPM1G (Homo sapiens, UniProt O15355); test: PPM1G-catalyzed hydrolysis of pp-ERK and pp-P38 phospho-peptides; assay type: biochemical; details: pp-ERK and pp-P38 phospho-peptide substrates
T2 sequence (O15355 1-546): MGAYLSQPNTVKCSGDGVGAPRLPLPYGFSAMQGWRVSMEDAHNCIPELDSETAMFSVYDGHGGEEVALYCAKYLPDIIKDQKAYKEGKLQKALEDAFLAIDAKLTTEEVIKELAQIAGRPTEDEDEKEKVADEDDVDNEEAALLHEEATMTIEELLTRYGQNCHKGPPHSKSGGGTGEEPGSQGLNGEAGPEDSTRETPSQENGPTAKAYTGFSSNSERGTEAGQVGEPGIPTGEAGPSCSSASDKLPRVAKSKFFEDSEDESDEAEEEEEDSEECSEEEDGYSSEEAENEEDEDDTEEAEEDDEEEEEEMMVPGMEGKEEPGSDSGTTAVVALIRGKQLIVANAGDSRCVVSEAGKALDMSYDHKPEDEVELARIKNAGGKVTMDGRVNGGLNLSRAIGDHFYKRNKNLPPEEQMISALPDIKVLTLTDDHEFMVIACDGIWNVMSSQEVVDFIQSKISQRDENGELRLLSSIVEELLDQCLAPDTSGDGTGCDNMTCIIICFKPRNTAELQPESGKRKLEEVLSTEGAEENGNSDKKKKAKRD

PPM1A [3] = target: T3, PPM1A (Homo sapiens, UniProt P35813); test: PPM1A-catalyzed hydrolysis of pp-ERK and pp-P38 phospho-peptides; assay type: biochemical; details: pp-ERK and pp-P38 phospho-peptide substrates
T3 sequence (P35813 1-382): T1 sequence (P35813 1-382 D282A) with A282D

[4] = target: T4, striatum-enriched phosphatase (STEP) (Homo sapiens, UniProt P54829); test: Dephosphorylation of pp-ERK2 protein by STEP in vitro; assay type: biochemical; details: 1.5 μM Cd^2+, pH 8.0, 37°C
T4 sequence (P54829 1-565): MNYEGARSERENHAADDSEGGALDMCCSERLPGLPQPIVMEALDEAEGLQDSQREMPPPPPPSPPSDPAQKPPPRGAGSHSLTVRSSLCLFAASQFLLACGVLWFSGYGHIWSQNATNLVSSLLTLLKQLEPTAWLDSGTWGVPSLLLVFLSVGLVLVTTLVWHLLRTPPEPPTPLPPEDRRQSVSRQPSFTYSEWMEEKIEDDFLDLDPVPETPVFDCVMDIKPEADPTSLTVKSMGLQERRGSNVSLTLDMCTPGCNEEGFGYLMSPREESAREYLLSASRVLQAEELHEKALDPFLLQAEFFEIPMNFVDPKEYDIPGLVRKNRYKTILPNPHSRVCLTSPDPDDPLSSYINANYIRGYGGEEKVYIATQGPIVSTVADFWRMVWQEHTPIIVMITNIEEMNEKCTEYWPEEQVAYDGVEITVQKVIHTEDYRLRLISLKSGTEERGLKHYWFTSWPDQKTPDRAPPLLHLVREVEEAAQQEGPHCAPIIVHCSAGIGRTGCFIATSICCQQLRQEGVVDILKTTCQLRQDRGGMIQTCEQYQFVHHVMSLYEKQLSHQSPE

[5] = tested on: PPM1A-regulated P38 and JNK-1 phosphorylation in HEK293 cells; assay type: cell-based, human; details: HEK293, PPM1A overexpression, 1.5 μM CdCl2 6 h, sorbitol 0.4 M 20 min
How it was run: (§2)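 Transfected HEK293 (Flag-tagged wild-type PPM1A, D239K mutant, or control vector) starved 12 h at 36 h post-transfection, then exposed to 1.5 µM CdCl2 or none for 6 h before sorbitol (0.4 M, 20 min, 37°C). Phospho-P38 and phospho-JNK by immunoblotting of cleared lysates (equal protein, BCA); data from ≥3 experiments.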

[6] = tested on: PPM1A D239K-regulated P38 and JNK-1 phosphorylation in HEK293 cells; assay type: cell-based, human; details: HEK293, PPM1A D239K overexpression, 1.5 μM Cd^2+
How it was run: as §2

[7] = tested on: PPM1A-regulated ERK phosphorylation in HEK293 cells; test: EGF-stimulated ERK phosphorylation in PPM1A-overexpressing HEK293 cells; assay type: cell-based, human; details: HEK293, PPM1A overexpression, 1.5 μM Cd^2+, EGF 5 ng/ml 5 min
How it was run: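 HEK293 in DMEM (25 mM glucose, 10% FBS, penicillin/streptomycin), 37°C, 5% CO2, transiently transfected with Flag-tagged phosphatase or control vector. 36 h post-transfection, serum-starved 12 h, 1.5 µM CdCl2 or none for 6 h, then EGF 5 ng/ml, 5 min, 37°C. Lysates immunoblotted for phospho-ERK or phospho-AKT Ser473; actin loading control; ≥3 experiments.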

HEK293 cells = test: Cell cycle assay in PPM1A-overexpressing HEK293 cells; assay type: cell-based, human; details: HEK293, PPM1A overexpression, 1.5 μM Cd^2+, 24 h
How it was run: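 HEK293 transfected with Flag-PPM1A, serum-starved 12 h (36 h post-transfection), given 1.5 µM CdCl2 for 24 h with cycling restarted by 10% FBS medium. Cells fixed in 75% ethanol at 4°C overnight, resuspended in PBS with 0.1% NaN3, stained with propidium iodide (50 µg/ml); DNA content by flow cytometry, G2/M percentage; ≥3 repeats.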

PPM1A [8] = target: T3, PPM1A; test: Dephosphorylation of pp-ERK2 protein by PPM1A in vitro; assay type: biochemical; details: 1.5 μM Cd^2+, 1 mM Mn^2+, pH 8.0, 37°C, wild-type PPM1A
How it was run: as §1

PPM1A D239K = target: T5, PPM1A D239K (Homo sapiens, UniProt P35813, D239K); test: Dephosphorylation of pp-ERK2 protein by PPM1A D239K in vitro; assay type: biochemical; details: 1.5 μM Cd^2+
T5 sequence (P35813 1-382 D239K): T1 sequence (P35813 1-382 D282A) with D239K, A282D
How it was run: as §1

PPM1G [9] = target: T2, PPM1G; test: Dephosphorylation of pp-ERK2 protein by PPM1G in vitro; assay type: biochemical; details: 1.5 μM Cd^2+, 1 mM Mn^2+, pH 8.0, 37°C
How it was run: as §1

PHLPP2 catalytic domain = target: T6, PHLPP2 catalytic domain (Homo sapiens, UniProt Q6ZVD8); test: Cadmium inhibition assay of PHLPP2 catalytic domain; assay type: biochemical; details: pNPP, pH 8.0, 25°C
T6 sequence (Q6ZVD8 784-1033): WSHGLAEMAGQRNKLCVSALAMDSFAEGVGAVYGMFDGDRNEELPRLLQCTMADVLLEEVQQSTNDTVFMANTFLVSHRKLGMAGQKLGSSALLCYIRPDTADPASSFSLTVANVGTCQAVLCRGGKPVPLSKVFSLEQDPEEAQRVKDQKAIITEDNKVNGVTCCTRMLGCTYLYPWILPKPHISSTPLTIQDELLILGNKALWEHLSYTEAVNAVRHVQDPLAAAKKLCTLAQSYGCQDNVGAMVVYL
How it was run: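 His-tagged human PHLPP2 catalytic domain (residues 784-1033) expressed from pET-30a; pNPP hydrolysis in 0.05 M Tris, 0.05 M Bis-Tris, 0.1 M acetate, pH 8.0, 25°C, stopped with 0.5 M EDTA pH 10.0; p-nitrophenol at 405 nm.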

PPM1A [10] = target: T3, PPM1A; test: PPM1A-catalyzed pNPP hydrolysis, metal ion activation and inhibition; assay type: biochemical; details: PPM1A wild type, Mn^2+ as variable substrate, pH 8.0, 25°C
How it was run: (§3)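 Recombinant N-terminal His-tagged human wild-type enzyme in pNPP buffer (0.05 M Tris/0.05 M Bis-Tris/0.1 M acetate), pH 8.0, 25°C. Metal activation: Mn2+ varied 1 to 100 mM with saturating pNPP (10-40 mM), EDTA stop, 405 nm, Michaelis-Menten fit. Inhibition: pNPP fixed at 20 mM, Mn2+ varied, Cd2+ at 0, 0.25, 0.5 and 1.0 µM; double-reciprocal analysis.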

PPM1G [11] = target: T2, PPM1G; test: PPM1G-catalyzed pNPP hydrolysis, metal ion activation and inhibition; assay type: biochemical; details: PPM1G wild type, Mn^2+ as variable substrate, pH 8.0, 25°C
How it was run: as §3

Question: For `[Cd+2]` [Cd^2+, cadmium], which “effect on dephosphorylation of phospho-ERK” value (“effect on dephosphorylation” for short) (PPM1A D282A) is on record?
Answer: The value was “minimally affected”.

Question: What about the PC12 cell apoptosis [1] of the same compound?
Answer: The PC12 cell apoptosis was “did not promote”.

Question: And the PC12 cell apoptosis (PC12 cells)?
Answer: The PC12 cell apoptosis was “induced”.

Question: And the IC50 (PP2A)?
Answer: The IC50 was 130 µM.

Question: What about the IC50 (PPM1G [2]) of the same compound?
Answer: The IC50 was “low micromolar range”.

Question: What about the IC50 (PPM1A [3]) of the same compound?
Answer: Its IC50 is “low micromolar range”.

Question: What about the “effect on dephosphorylation” value [4] of the same compound?
Answer: The value was “no effect”.

Question: And the “effect on PPM1A block of sorbitol-induced P38 and JNK-1 phosphorylation” value [5]?
Answer: Its value is “drastically reversed”.

Question: And the “effect on D239K block of sorbitol-induced P38 and JNK-1 phosphorylation” value [6]?
Answer: Its value is “much weaker effects”.

Question: What about the “effect on PPM1A reduction of EGF-induced ERK phosphorylation” value [7] of the same compound?
Answer: The value was “reversed”.

Question: And the “effect on PPM1A-induced increase in proportion of cells in G2/M” value (HEK293 cells)?
Answer: The value was “greatly reversed”.

Question: What about the “effect on dephosphorylation” value (PPM1A [8]) of the same compound?
Answer: The value was “substantially blocked”.

Question: What about the “effect on dephosphorylation” value (PPM1A D239K) of the same compound?
Answer: Its value is “minimally affected”.

Question: And the “effect on dephosphorylation” value (PPM1G [9])?
Answer: The value was “substantially blocked”.

Question: And the IC50 (PHLPP2 catalytic domain)?
Answer: Its IC50 is 3000 µM.

Question: What about the Ki (PPM1A [10]) of the same compound?
Answer: Its Ki is < 1 µM and ~1 µM.

Question: And the Ki (PPM1G [11])?
Answer: The Ki was < 1 µM and ~1 µM.
